Reference: ChEMBL document CHEMBL4257590, “Semisynthesis of Platensimycin Derivatives with Antibiotic Activities in Mice via Suzuki-Miyaura Cross-Coupling Reactions” (J Med Chem, 2018)
Values after ≈ are worked out from the molar mass of the structure shown. Active and inactive are the calls of the source. The rule behind the calls is not given here.

How the values were obtained:
[1] = tested on: Staphylococcus aureus; experiment: Antibacterial activity against Staphylococcus aureus ATCC 29213 after 16 hrs by agar dilution method; format: functional; conditions: ATCC 29213, 16 h
Procedure, shortened: (§1)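 Agar dilution in LB agar with compound (from methanol solutions) at final 0.5–64 μg/ml per plate. Strains grown 16 h at 37 °C, 250 rpm in LB broth, adjusted to OD600 0.25±0.05, diluted 10^4-fold; 2 μl spotted per plate, incubated 16 h at 37 °C. MIC = lowest concentration with no visible colonies; at least two independent experiments. Linezolid and PTM as controls.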

[2] = tested on: Staphylococcus aureus; experiment: Antibacterial activity against methicillin-sensitive Staphylococcus aureus isolate 1 after 16 hrs by agar dilution method; format: functional; conditions: isolate 1, 16 h; procedure, shortened: as §1
[3] = tested on: Staphylococcus aureus; experiment: Antibacterial activity against methicillin-sensitive Staphylococcus aureus isolate 2 after 16 hrs by agar dilution method; format: functional; conditions: isolate 2, 16 h; procedure, shortened: as §1
[4] = tested on: Staphylococcus aureus; experiment: Antibacterial activity against methicillin-resistant Staphylococcus aureus isolate 3 after 16 hrs by agar dilution method; format: functional; conditions: isolate 3, 16 h; procedure, shortened: as §1
[5] = tested on: Staphylococcus aureus; experiment: Antibacterial activity against methicillin-resistant Staphylococcus aureus isolate 4 after 16 hrs by agar dilution method; format: functional; conditions: isolate 4, 16 h; procedure, shortened: as §1
[6] = tested on: Staphylococcus aureus; experiment: Antibacterial activity against methicillin-resistant Staphylococcus aureus isolate 5 after 16 hrs by agar dilution method; format: functional; conditions: isolate 5, 16 h; procedure, shortened: as §1
[7] = tested on: Staphylococcus aureus; experiment: Antibacterial activity against methicillin-resistant Staphylococcus aureus isolate 6 after 16 hrs by agar dilution method; format: functional; conditions: isolate 6, 16 h; procedure, shortened: as §1
[8] = tested on: Staphylococcus aureus; experiment: Antibacterial activity against methicillin-resistant Staphylococcus aureus after 18 hrs in presence of 10% human serum by resazurin dye-based assay; format: functional
Procedure, shortened: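 One clinical MRSA strain grown to exponential phase (OD600 = 0.5), diluted to 10^6 CFU/ml in Mueller-Hinton broth; 100 μl compound dilutions mixed with 100 μl bacteria with or without 10% human serum, 18 h at 37 °C. Resazurin (0.66 mM, 50 μl) then added and read visually.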

[9] = tested on: Staphylococcus aureus; experiment: Antibacterial activity against methicillin-resistant Staphylococcus aureus infected in C57BL/6J mouse assessed as reduction in bacterial load in blood at 50 mg/kg, ip administered 1 and 5 hrs postinfection and measured at 12 hrs post bacterial infection; format: functional, organism-based
Procedure, shortened: (§2)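 Female C57BL/6J mice, 6–8 weeks, 18–21 g, infected ip with 2 × 10^7 CFU MRSA in 0.2 ml saline with 5% hog gastric mucin. Dosed ip 50 mg/kg at 1 and 5 h post-infection; test agents at 5 mg/mL in 12.5% DMSO/30% propanediol/30% PEG400/27.5% saline, vancomycin in saline, saline control. At 12 h blood and homogenized kidneys plated on LB agar overnight at 37 °C for CFU; n = 5, mean ± SEM, unpaired two-tailed t-test.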

[10] = tested on: Staphylococcus aureus; experiment: Antibacterial activity against methicillin-resistant Staphylococcus aureus infected in C57BL/6J mouse assessed as reduction in bacterial load in kidney at 50 mg/kg, ip administered 1 and 5 hrs postinfection and measured at 12 hrs post bacterial infection; format: functional, organism-based; procedure, shortened: as §2
[11] = tested on: Mus musculus; experiment: Toxicity in C57BL/6J mouse infected with methicillin-resistant Staphylococcus aureus assessed as mouse death at 50 mg/kg, […] measured within 48 hrs; format: organism-based; conditions: in vivo, ip
[12] = tested on: Staphylococcus aureus; experiment: Antibacterial activity against methicillin-resistant Staphylococcus aureus infected in C57BL/6J mouse assessed as protection against lethal peritonitis by measuring mouse survival at 50 mg/kg, ip administered 1 and 5 hrs postinfection and measured up to 24 hrs post infection; format: functional, organism-based
Procedure, shortened: (§3)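 Lethal peritonitis: female C57BL/6J mice, 6–8 weeks, 18–21 g, infected ip with 2 × 10^7 CFU MRSA in 0.5 ml saline with 5% (w/v) mucin. Treated ip 0.2 mL/mouse at 1 and 5 h post-infection (n = 5/group): 50 mg/kg at 5 mg/mL in 12.5% DMSO vehicle, or 10 mg/kg at 1 mg/mL in 2.5% DMSO/30% propanediol/30% PEG400/37.5% saline; vancomycin in saline, saline control. Checked twice daily for survival and body weight over 7 days.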

[13] = tested on: Mus musculus; experiment: Toxicity in C57BL/6J mouse infected with methicillin-resistant Staphylococcus aureus assessed as effect on mouse body weight at 10 mg/kg, ip administered 1 and 5 hrs postinfection and measured for 7 days; format: organism-based; conditions: in vivo, 168 h; procedure, shortened: as §3

## C[C@]12C[C@@]34C=C(c5cc6cccc7ccc8cccc5c8c76)C(=O)[C@@](C)(CCC(=O)Nc5c(O)ccc(C(=O)O)c5O)[C@@H]3[C@H](C[C@H]1C4)O2
[1]
  MIC: 2 µg/mL (≈ 3.12 µM)
[2]
  MIC: 2 µg/mL (≈ 3.12 µM)
[3]
  MIC: 2 µg/mL (≈ 3.12 µM)
[4]
  MIC: 4 µg/mL (≈ 6.23 µM)
[5]
  MIC: 2 µg/mL (≈ 3.12 µM)
[6]
  MIC: 4 µg/mL (≈ 6.23 µM)
[7]
  MIC: 2 µg/mL (≈ 3.12 µM)
[8]
  MIC: 4 µg/mL
[9]
  Activity: Active
[10]
  Activity: Active
[11]
  Activity: Toxic
[12]
  Activity: inactive
[13]
  Activity: Non-Toxic
